For seven molecules, IC50 and inhibition results are on record in PMC6054836 (Molecular Vision, 2018).

Assay [1] deals with PKCβ2 (Homo sapiens, UniProt P05771). The experiment in a line: In vitro PKC inhibition assay. It counts as biochemical. To be noted: read-out: IC50 PKCβ2; purified human recombinant PKCβ2, 15 min, room temperature. In outline: (§1)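 Purified human recombinant PKC isoforms incubated at room temperature with ATP and isoform-specific substrates (25 to 400 nM) plus increasing concentrations of test compound (C8–C18 alkyl benzyl quaternary ammonium class). TR-FRET detection (LANCE or HTRF). Percent inhibition of control activity; IC50 and Hill coefficient from nonlinear Hill-equation fits of mean replicate values.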
Sequence of PKCβ2 (P05771 1-673 isoform P05771-2): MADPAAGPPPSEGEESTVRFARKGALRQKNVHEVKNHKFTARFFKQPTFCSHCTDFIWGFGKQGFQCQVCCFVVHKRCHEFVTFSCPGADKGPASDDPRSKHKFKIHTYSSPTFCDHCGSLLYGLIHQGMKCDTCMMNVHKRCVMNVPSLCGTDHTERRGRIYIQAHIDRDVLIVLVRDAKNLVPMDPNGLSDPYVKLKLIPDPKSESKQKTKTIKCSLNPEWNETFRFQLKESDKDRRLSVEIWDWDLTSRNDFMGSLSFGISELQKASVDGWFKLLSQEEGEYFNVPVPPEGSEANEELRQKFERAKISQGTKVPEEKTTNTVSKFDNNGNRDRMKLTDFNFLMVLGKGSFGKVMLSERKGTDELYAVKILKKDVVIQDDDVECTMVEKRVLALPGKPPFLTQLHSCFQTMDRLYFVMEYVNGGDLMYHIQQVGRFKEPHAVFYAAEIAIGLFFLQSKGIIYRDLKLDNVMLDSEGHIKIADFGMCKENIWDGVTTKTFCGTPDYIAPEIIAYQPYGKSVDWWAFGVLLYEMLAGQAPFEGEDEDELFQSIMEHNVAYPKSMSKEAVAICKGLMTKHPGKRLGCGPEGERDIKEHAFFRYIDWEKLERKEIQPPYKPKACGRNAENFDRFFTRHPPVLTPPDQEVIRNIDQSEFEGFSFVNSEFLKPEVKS

For assay [2], the target named is PKCδ (Homo sapiens, UniProt Q05655). The experiment in a line: In vitro PKC inhibition assay. Format: biochemical. To be noted: read-out: IC50 PKCδ; purified human recombinant PKCδ, 30 min, room temperature. In outline:
as §1

The target in assay [3] is PKCα (Homo sapiens, UniProt P17252). The experiment in a line: In vitro PKC inhibition assay. Format: biochemical. Conditions: read-out: IC50 PKCα; purified human recombinant PKCα, 15 min, room temperature. In outline:
as §1

Assay [4] has as its target PKCβ1 (Homo sapiens, UniProt P05771). The experiment in a line: In vitro PKC inhibition assay. It counts as biochemical. Conditions: read-out: IC50 PKCβ1; purified human recombinant PKCβ1, 30 min, room temperature. In a few lines:
as §1

For assay [5], the system named is PBMCs (LPS). The experiment in a line: Marker secretion inhibition in LPS-stimulated PBMCs. Format: cell-based. To be noted: Homo sapiens, PBMC. In outline: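 PBMCs were Ficoll-isolated from one donor's blood and cultured in RPMI 1640 with 10% heat-inactivated FBS, 2 mM glutamine and pen/strep at 37 °C, 5% CO2. Test compound was given in a 30-min preincubation, then in fresh medium with LPS for 24 h. IL-6, IL-8 and IL-12 in supernatant were measured by flow-cytometric bead array. Results are % inhibition versus stimulated cells, mean ± SEM of triplicates.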

Like-named read-outs stand apart in the source and are kept apart here. Where only a bound is given, the exact number is not on record here.

Sequence of PKCδ (Q05655 whole entry): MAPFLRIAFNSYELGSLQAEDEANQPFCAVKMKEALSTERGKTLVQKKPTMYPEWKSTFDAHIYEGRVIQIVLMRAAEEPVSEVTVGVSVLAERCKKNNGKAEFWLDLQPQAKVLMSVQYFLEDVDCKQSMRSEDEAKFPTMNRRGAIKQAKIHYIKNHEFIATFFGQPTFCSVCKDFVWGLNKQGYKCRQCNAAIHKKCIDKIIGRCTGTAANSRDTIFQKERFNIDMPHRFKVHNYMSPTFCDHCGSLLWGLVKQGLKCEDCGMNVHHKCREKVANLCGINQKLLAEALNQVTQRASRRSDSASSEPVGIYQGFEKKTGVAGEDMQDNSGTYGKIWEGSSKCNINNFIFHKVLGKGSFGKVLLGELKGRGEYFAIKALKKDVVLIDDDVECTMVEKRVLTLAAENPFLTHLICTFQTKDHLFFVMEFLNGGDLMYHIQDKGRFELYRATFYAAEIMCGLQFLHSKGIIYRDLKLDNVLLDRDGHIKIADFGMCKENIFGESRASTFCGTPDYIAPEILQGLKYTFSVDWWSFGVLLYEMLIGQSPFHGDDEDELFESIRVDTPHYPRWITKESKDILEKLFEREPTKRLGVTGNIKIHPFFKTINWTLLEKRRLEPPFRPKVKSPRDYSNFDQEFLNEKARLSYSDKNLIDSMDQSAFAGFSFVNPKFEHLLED
Sequence of PKCβ1 (P05771 whole entry): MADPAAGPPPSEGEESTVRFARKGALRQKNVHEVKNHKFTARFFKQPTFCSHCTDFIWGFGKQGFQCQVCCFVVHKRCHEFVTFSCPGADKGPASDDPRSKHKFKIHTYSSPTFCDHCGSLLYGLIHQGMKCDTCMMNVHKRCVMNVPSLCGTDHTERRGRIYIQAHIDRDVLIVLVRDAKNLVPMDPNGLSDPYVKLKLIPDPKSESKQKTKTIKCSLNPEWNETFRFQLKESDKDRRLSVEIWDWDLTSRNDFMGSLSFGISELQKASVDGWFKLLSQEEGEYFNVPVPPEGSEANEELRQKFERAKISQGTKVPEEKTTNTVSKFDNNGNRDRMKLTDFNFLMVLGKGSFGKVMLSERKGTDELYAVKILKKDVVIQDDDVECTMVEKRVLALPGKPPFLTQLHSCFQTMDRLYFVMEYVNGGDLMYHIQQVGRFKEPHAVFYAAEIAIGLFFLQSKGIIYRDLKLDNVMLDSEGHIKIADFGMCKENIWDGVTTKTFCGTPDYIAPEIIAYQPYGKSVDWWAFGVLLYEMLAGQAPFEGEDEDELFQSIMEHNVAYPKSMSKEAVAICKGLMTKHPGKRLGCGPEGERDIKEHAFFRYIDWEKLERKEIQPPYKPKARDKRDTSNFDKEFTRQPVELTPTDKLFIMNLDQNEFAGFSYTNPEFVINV

For the molecule `CCCCCCCCCCCCCC[N+](C)(C)Cc1ccccc1` [C14], the IC50 in assay [1] was 14.1 µM; in assay [2] it was over 109 µM; in assay [3], 5.4 µM; in assay [4] it was 10.1 µM.
`C[C@@H]1C[C@H]2[C@@H]3CCC4=CC(=O)C=C[C@]4(C)[C@@]3(F)[C@@H](O)C[C@]2(C)[C@@]1(O)C(=O)CO` [DXM, dexamethasone]: the inhibition at 0.1 µM in assay [5] (read-out: % of marker secretion inhibition, IL6) stood at 72 ± 1%; in assay [5] (read-out: % of marker secretion inhibition, IL8) it was 68 ± 2%; in assay [5] (read-out: % of marker secretion inhibition, IL12) it was 97 ± 1%; in assay [5] (read-out: % of marker secretion inhibition, TNFα), 85 ± 1%.
With `CCCCCCCCCCCCCCCC[N+](C)(C)Cc1ccccc1` [C16 (CKC), cetalkonium chloride], the IC50 in assay [1] and in assay [4] was over 101 µM throughout.
For the molecule `CCCCCCCCCC[N+](C)(C)Cc1ccccc1` [C10], the half-inhibitory concentration (IC50) is over 101 µM in assay [1], over 128 µM in assay [2], over 128 µM in assay [3] and over 101 µM in assay [4].
As to `CCCCCCCC[N+](C)(C)Cc1ccccc1` [C8], the IC50 was over 101 µM in assay [1], over 141 µM in assay [3] and over 101 µM in assay [4].
On to `CCCCCCCCCCCCCCCCCC[N+](C)(C)Cc1ccccc1` [C18], for which the IC50 turned out to be 39.3 µM in assay [1], 11.7 µM in assay [3] and 74.6 µM in assay [4].
Take `CCCCCCCCCCCC[N+](C)(C)Cc1ccccc1` [C12]: the IC50 in assay [1] is 58.8 µM; in assay [2], over 118 µM; in assay [3] it was 22.6 µM; in assay [4], 58.8 µM.

By IC50 is commonly meant the point on the concentration scale where inhibition reaches its midpoint. The term inhibition denotes how much of the control response was suppressed.
